Active and inactive are the calls of the source. The calls are words filed in the database; no cut-off is given here.
Columns and labels:
Type in all cases: functional
NCI-H460 = test: Growth inhibition of human NCI-H460 cells after 48 hrs by SRB assay; conditions: NCI-H460, 48 h
Method in brief: (§1)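 Cells seeded to stay in exponential growth (MCF-7 and NCI-H460 5.0 × 10³ cells/well, A375-C5 7.5 × 10³ cells/well) and left to adhere overnight. Then 48 h exposure to five serial dilutions (1:2 or 1:3) from DMSO stocks diluted in medium; DMSO vehicle control maximum 0.25%. TCA fixation, SRB staining, Tris solubilisation, absorbance at 492 nm. GI50 taken from dose–response curves as 50% inhibition of net growth. Mean ± SEM of ≥3 independent experiments, in duplicate.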

MCF7 [1] = test: Growth inhibition of human MCF7 cells after 48 hrs by SRB assay; conditions: MCF7, 48 h; method in brief: as §1
[2] = Growth inhibition of human A375-C5 cells after 48 hrs by SRB assay; conditions: A375-C5, 48 h; method in brief: as §1
MCF7 [3] = test: Induction of apoptosis in human MCF7 cells at 10.5 uM by annexinV-propidium iodide staining-based flow cytometric analysis (reference value: 11.1%)
Method in brief: (§2)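 MCF-7 handled as for the cell-cycle study: 48 h exposure at the stated concentration, with untreated cells and a highest-level DMSO control. Harvested cells stained with annexin V-FITC/PI per kit instructions. Flow cytometry with ≥20,000 events per sample; apoptosis given as % of total cells. Mean ± SEM of three experiments (DMSO control two); unpaired t-test against untreated cells.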

MCF7 [4] = test: Induction of apoptosis in human MCF7 cells at 7.1 uM by annexinV-propidium iodide staining-based flow cytometric analysis (reference value: 11.1%); method in brief: as §2
MCF7 [5] = test: Induction of apoptosis in human MCF7 cells at 8 uM by annexinV-propidium iodide staining-based flow cytometric analysis (reference value: 11.1%); method in brief: as §2
MCF7 [6] = test: Cell cycle arrest in human MCF7 cells assessed as accumulation at sub-G1 phase at 8 uM after 48 hrs by propidium iodide staining-based flow cytometric analysis
Method in brief: (§3)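 MCF-7 plated in 6-well plates (5.0 × 10³ cells/well) and held 24 h at 37 °C. Exponentially growing cells then exposed 48 h at the single concentration stated. Untreated and highest-level DMSO controls included. Fixation in 70% ethanol at 4 °C for ≥12 h, then PBS with 0.1 mg/mL RNase A and 5 µg/mL PI. DNA content by flow cytometry, ≥20,000 events; sub-G1 fraction scored after debris exclusion. Mean ± SEM of three experiments; unpaired t-test versus untreated cells.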

MCF7 [7] = test: Induction of apoptosis in human MCF7 cells at 9.1 uM by annexinV-propidium iodide staining-based flow cytometric analysis (reference value: 11.1%); method in brief: as §2
MCF7 [8] = test: Induction of apoptosis in human MCF7 cells at 7.8 uM by annexinV-propidium iodide staining-based flow cytometric analysis (reference value: 11.1%); method in brief: as §2
MCF7 [9] = test: Cell cycle arrest in human MCF7 cells assessed as accumulation at sub-G1 phase at 7.8 uM after 48 hrs by propidium iodide staining-based flow cytometric analysis; method in brief: as §3
MCF7 [10] = test: Cell cycle arrest in human MCF7 cells assessed as accumulation at sub-G1 phase at 7.3 uM after 48 hrs by propidium iodide staining-based flow cytometric analysis relative to control; method in brief: as §3
MCF7 [11] = test: Induction of apoptosis in human MCF7 cells at 7.3 uM by annexinV-propidium iodide staining-based flow cytometric analysis (reference value: 11.1%); method in brief: as §2
MCF7 [12] = test: Induction of apoptosis in human MCF7 cells at 4.1 uM by annexinV-propidium iodide staining-based flow cytometric analysis (reference value: 11.1%); method in brief: as §2

Structure (SMILES) | GI50 (NCI-H460) [µM] | GI50 (MCF7 [1]) [µM] | GI50 [2] [µM] | further results
Cc1c(O)ccc(C(=O)/C=C/c2ccc(Cl)cc2Cl)c1O | 22.5 | 10.5 | 21.4 | Activity (MCF7 [3]): 16.6%
COc1cccc2c1C(=O)c1c(O)c3c(c(O)c1C2=O)C[C@@](O)(C(=O)CO)C[C@@H]3O[C@H]1C[C@H](N)[C@H](O)[C@H](C)O1 [DOXORUBICIN] | 0.086 | 0.0688 | 0.0915 | 
CCCc1c(O)ccc(C(=O)/C=C/c2ccccc2Cl)c1O | 12.5 | 7.1 | 14.2 | Activity (MCF7 [4]): 14.8%
O=C(/C=C/c1ccc(OCc2ccccc2)cc1)c1ccc(O)cc1O | 10.5 | 8 | 9 | Activity (MCF7 [5]): 15.4%; Activity (MCF7 [6]): Active
CCCc1c(O)ccc2c1OC(c1cc(OC)c(OC)cc1OC)CC2=O (stereo unspecified) | 47 | 18.8 | 32 | 
COc1ccc(/C=C/C(=O)c2ccc(O)cc2O)c(OC)c1 | 37 | 19.5 | 30.3 | 
CCCc1c(O)ccc(C(=O)/C=C/c2ccc(OCOC)cc2OCOC)c1O | 24.3 | 18.2 | 35 | 
CCCc1c(O)ccc(C(=O)/C=C/c2cc(OC)c(OC)cc2OC)c1O | 24.5 | 9.1 | 23 | Activity (MCF7 [7]): 13.3%
Cc1c(O)ccc(C(=O)/C=C/c2ccc(C(F)(F)F)cc2)c1O | 20.3 | 19.3 | 24.7 | 
COc1cc(/C=C/C(=O)c2ccc(O)cc2O)cc(OC)c1OC | 8.2 | 7.8 | 8.1 | Activity (MCF7 [8]): 20%; Activity (MCF7 [9]): Active
O=C(/C=C/c1ccc(F)cc1)c1ccc(O)cc1O | 15.3 | 7.3 | 14.1 | Activity (MCF7 [10]): 11%; Activity (MCF7 [11]): 23.9%
COc1cc(OC)c(OC)cc1/C=C/C(=O)c1ccc(O)cc1O | 60 | 31.8 | 34.8 | 
Cc1c(O)ccc(C(=O)/C=C/c2ccc(Cl)cc2)c1O | 43 | 34.5 | 41.6 | 
CCCc1c(O)ccc(C(=O)/C=C/c2ccc(OC)cc2)c1O | 24.7 | 13.3 | 46.3 | 
COc1ccc(C2CC(=O)c3ccc(O)c(C)c3O2)c(OC)c1 (stereo unspecified) | > 150 | 12.5 | > 150 | 
COCOc1ccc(/C=C/C(=O)c2ccc(O)c(C)c2O)c(OCOC)c1 | > 150 | 32.7 | > 150 | 
CCCc1c(O)ccc(C(=O)/C=C/c2cc(OC)c(OC)c(OC)c2)c1O | 8.3 | 4.1 | 8.2 | Activity (MCF7 [12]): 14%
